# Measurements reported in PubChem BioAssay.
# The other results are listed elsewhere or left out. The source made the active and inactive calls. Cut-off read from the data, not from the text of the source, unless noted: active = inhibition above about 40%; inactive = the rest.
# Legend:
# PEG-3 [1] = target: PEG-3 (UniProt Q6IN02); assay: inhibition of PEG-3 promoter-driven reporter – cell-based, HeLa, luciferase, CREF/GAPDH counter-screen panel, dose response (AID 624167); settings: CREF/GAPDH counter-screens; HeLa PEG-Prom luciferase reporter, overnight, run 1, dose range 1, at 100 µM (top of the series) unless noted
# Sequence of PEG-3 (Q6IN02 whole entry, looked up): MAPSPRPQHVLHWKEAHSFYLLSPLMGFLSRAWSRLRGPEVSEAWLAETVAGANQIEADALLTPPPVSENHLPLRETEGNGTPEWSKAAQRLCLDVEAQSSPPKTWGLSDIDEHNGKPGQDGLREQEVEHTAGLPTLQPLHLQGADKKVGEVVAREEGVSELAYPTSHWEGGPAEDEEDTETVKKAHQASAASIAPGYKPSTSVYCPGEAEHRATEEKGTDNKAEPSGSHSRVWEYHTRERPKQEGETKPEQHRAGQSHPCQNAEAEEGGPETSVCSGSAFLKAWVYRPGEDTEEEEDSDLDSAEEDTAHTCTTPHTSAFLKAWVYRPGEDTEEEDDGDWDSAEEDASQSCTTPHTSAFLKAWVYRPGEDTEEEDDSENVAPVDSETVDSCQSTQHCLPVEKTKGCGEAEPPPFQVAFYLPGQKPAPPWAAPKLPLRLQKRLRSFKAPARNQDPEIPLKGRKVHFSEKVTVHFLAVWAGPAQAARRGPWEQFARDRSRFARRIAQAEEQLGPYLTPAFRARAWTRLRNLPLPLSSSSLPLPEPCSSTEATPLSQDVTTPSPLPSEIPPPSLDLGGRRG
# PEG-3 [2] = target: PEG-3 (UniProt Q6IN02); assay: as above; settings: CREF/GAPDH counter-screens; HeLa PEG-Prom luciferase reporter, overnight, run 2, dose range 1, at 100 µM (top of the series) unless noted
# [3] = NF-kB reporter suppression in CF airway cells – cell-based, GFP fluorescence, single concentration, confirmation (AID 602472); settings: KKLEB CF airway cells, PAF-induced NF-kB-GFP fluorescence, overnight; at 5 µM; stronger effect = higher value;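 note: stimulus PAF is a Pseudomonas aeruginosa filtrate and not platelet activating factor; plate controls were DMSO wells with stimulus for no effect and unstimulated DMSO wells for full effect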
# Procedure, shortened: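 Material: KKLEB immortalized cystic fibrosis airway epithelial cells with NFkB-GFP reporter; Buffer or medium: medium with 2% FBS for cells, serum-free medium for stimulus; Times: 2 h pretreatment, overnight stimulation; Signal: GFP fluorescence; Compound dosing: 5 µM single dose.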
# [4] = target: Tumor necrosis factor receptor superfamily member 10B (Homo sapiens) (UniProt O14763); assay: viability loss of caspase-8 NB7 cells with TRAIL – with/without TRAIL, luminescence panel, confirmation (AID 651596; in the data active = activity above about 50%); settings: NB7 neuroblastoma + caspase-8, TRAIL sensitization, NB7 Caspase-8, with TRAIL, mean of runs, at 10 µM, stronger effect = higher value
# Sequence of Tumor necrosis factor receptor superfamily member 10B (Homo sapiens) (O14763 whole entry, looked up): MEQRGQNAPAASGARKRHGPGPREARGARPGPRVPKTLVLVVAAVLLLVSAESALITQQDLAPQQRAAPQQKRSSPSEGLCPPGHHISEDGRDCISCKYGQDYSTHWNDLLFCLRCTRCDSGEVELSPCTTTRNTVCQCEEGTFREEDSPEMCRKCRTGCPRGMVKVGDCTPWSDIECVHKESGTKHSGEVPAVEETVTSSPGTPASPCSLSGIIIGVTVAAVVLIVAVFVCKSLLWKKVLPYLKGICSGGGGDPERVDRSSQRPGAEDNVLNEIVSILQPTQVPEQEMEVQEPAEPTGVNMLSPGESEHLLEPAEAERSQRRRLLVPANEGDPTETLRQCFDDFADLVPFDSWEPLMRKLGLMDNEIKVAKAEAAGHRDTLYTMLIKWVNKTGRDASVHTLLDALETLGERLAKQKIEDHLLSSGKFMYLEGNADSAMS
# [5] = as above; settings: NB7 neuroblastoma + caspase-8, without TRAIL, NB7 Caspase-8, without TRAIL, mean of runs, at 10 µM
smiles,measurement,setting,value
COc1cccc(Nc2nc(C(N)Cc3ccccc3)cs2)n1 (stereo not given),inhibition,PEG-3 [1],97.8%
same,inhibition,PEG-3 [2],99.1%
O=C(Nc1ccc2oc(-c3ccncc3)nc2c1)c1ccc([N+](=O)[O-])o1,inhibition,PEG-3 [1],99%
same,inhibition,PEG-3 [2],101%
COc1ccc(CCn2c(=N)c(C(=O)NC3CCCC3)cc3c(=O)n4cccc(C)c4nc32)cc1,inhibition,PEG-3 [1],44.4%
same,inhibition,PEG-3 [2],47.1%
CC(C)CC(N)c1csc(NC(=O)Nc2ccccc2C(C)(C)C)n1 (stereo not given),inhibition,PEG-3 [1],102%
same,inhibition,PEG-3 [2],101%
CC1(C(=O)NCc2cccc3ccccc23)CCN1C(=O)Cc1ccc(-c2ccccc2)cc1 (stereo not given),inhibition,PEG-3 [1],52.6%
same,inhibition,PEG-3 [2],43.6%
COc1cc2ccccc2cc1C(=O)N(CCN(C)C)c1nc2c(OC)ccc(OC)c2s1,inhibition,PEG-3 [1],98.2%
same,inhibition,PEG-3 [2],101%
Cc1ccc(C(=O)N(CCCN(C)C)c2nc3ccc(Cl)cc3s2)cc1C,inhibition,PEG-3 [1],99.5%
same,inhibition,PEG-3 [2],101%
Cc1ccc(C(=O)N2CCN(c3ccc([N+](=O)[O-])c(NCc4cccnc4)c3)CC2)cc1,inhibition,PEG-3 [1],48.8%
same,inhibition,PEG-3 [2],47.4%
O=C(NC(c1ccc(F)cc1)c1ccc2ccccc2n1)C1CCN(Cc2cccc(C(F)(F)F)c2)CC1 (stereo not given),inhibition,PEG-3 [1],91.2%
same,inhibition,PEG-3 [2],94.1%
Cc1nn(-c2ccccc2)c(Cl)c1/C=N/NC(=O)c1nn(C)cc1[N+](=O)[O-],inhibition,[3],14.2% (inactive)
same,activity,[4],40.9%
same,activity,[5],46.5%
COc1cccc(Nc2nc(C(N)C3CCCCC3)cs2)n1 (stereo not given),inhibition,PEG-3 [1],98.9%
same,inhibition,PEG-3 [2],102%
O=C(Nc1ccccc1)c1nc[nH]c1C(=O)NCCCCNC(=O)c1[nH]cnc1C(=O)Nc1ccccc1,inhibition,PEG-3 [1],22.3%
same,inhibition,PEG-3 [2],59.3%
CCOC(=O)c1c(NC(=O)CSc2nnnn2-c2ccccc2OCC)sc2c1CC(C)(C)NC2(C)C,inhibition,PEG-3 [1],98.8%
same,inhibition,PEG-3 [2],102%
CCCc1nc(SCC(=O)N2CCCc3ccccc32)c2c(=O)n(C)c(=O)n(C)c2n1,inhibition,PEG-3 [1],99.2%
same,inhibition,PEG-3 [2],96.2%
CCN(CC)CCSc1nnc2c3cc(C)ccc3n(Cc3ccccc3)c2n1,inhibition,PEG-3 [1],102%
same,inhibition,PEG-3 [2],99.8%
Cc1ccc(C)c(CN2CCC(CNC(=O)Nc3ccc(F)c(Cl)c3)CC2)c1,inhibition,PEG-3 [1],102%
same,inhibition,PEG-3 [2],101%
CCOC(=O)c1c(NC(C)=O)sc2c(OCC(O)CN(CC)CC)c(Br)ccc12 (stereo not given),inhibition,PEG-3 [1],102%
same,inhibition,PEG-3 [2],98.6%
CCOC(=O)c1c(NC(C)=O)sc2c(OCC(O)CNC(C)(C)C)c(Br)ccc12 (stereo not given),inhibition,PEG-3 [1],102%
same,inhibition,PEG-3 [2],93.7%
CCN1C/C(=C/c2ccc(N3CCOCC3)cc2)C(=O)/C(=C/c2ccc(N3CCOCC3)cc2)C1,inhibition,PEG-3 [1],94.6%
same,inhibition,PEG-3 [2],96.4%
COc1cccc(CN(C)C(=O)c2cc(-c3cccs3)nc3ccccc23)c1,inhibition,PEG-3 [1],84%
same,inhibition,PEG-3 [2],101%
c1ccc(CCNc2nc(-c3ccncc3)nc3ccccc23)cc1,inhibition,PEG-3 [1],52.1%
same,inhibition,PEG-3 [2],47.8%
CCOc1ccc2[nH]c3c(NCCc4ccc(OC)c(OC)c4)ncnc3c2c1,inhibition,PEG-3 [1],99%
same,inhibition,PEG-3 [2],100%
CCc1cccc(CC)c1NC(=S)NCCc1c(C)[nH]c2ccc(C)cc12,inhibition,PEG-3 [1],89.5%
same,inhibition,PEG-3 [2],83.9%
CC(=O)Nc1cccc(-c2cc(NC=O)c3ncc(-c4ccc(C(C)=O)cc4)n3c2)c1,inhibition,PEG-3 [1],12.8%
same,inhibition,PEG-3 [2],31.9%
Cc1ccc(-c2cc(C(=O)Nc3nccs3)c3ccccc3n2)c(C)c1,inhibition,PEG-3 [1],34%
same,inhibition,PEG-3 [2],56.2%
CN[C@H]1C[C@H]2c3[nH]c4ccc(-c5cccc(C)c5)cc4c3CCN2C[C@H]1[C@H](C)O,inhibition,PEG-3 [1],99%
same,inhibition,PEG-3 [2],100%
Cc1ccc(Cn2c(=N)n(CC(=O)c3ccccc3)c3ccccc32)cc1,inhibition,PEG-3 [1],101%
same,inhibition,PEG-3 [2],102%
COc1cc(-c2cc(C(=O)N(C)Cc3ccccc3)c3ccccc3n2)cc(OC)c1OC,inhibition,PEG-3 [1],79.4%
same,inhibition,PEG-3 [2],94.8%
CC(C)CC(N)c1csc(Nc2ccc(C(=O)c3ccccc3)cc2)n1 (stereo not given),inhibition,PEG-3 [1],102%
same,inhibition,PEG-3 [2],101%
CN(C)CC1CCC/C(=C/c2ccc(Cl)cc2)C1=O (stereo not given),inhibition,PEG-3 [1],102%
same,inhibition,PEG-3 [2],98.7%
O=C1c2ccccc2C(=O)C12OC2c1ccc(Cl)cc1Cl (stereo not given),inhibition,PEG-3 [1],99%
same,inhibition,PEG-3 [2],102%
COC(=O)C1=C(C(=O)OC)C(C(=O)OC)C(C(=O)OC)C(C(=O)OC)(C(=O)OC)C(C(=O)OC)=C1C(=O)OC (stereo not given),inhibition,PEG-3 [1],99%
same,inhibition,PEG-3 [2],101%
COc1cccc(/C=N/NC(=O)c2c(-c3ccccc3)noc2C)c1O,inhibition,PEG-3 [1],33.5%
same,inhibition,PEG-3 [2],54.6%
OCCNCc1cc(Br)ccc1OCc1ccc(Cl)cc1Cl,inhibition,PEG-3 [1],101%
same,inhibition,PEG-3 [2],101%
CC(C)CN(C(=O)COC(=O)/C=C/c1ccc(Cl)c(Cl)c1)c1c(N)n(Cc2ccccc2)c(=O)[nH]c1=O,inhibition,PEG-3 [1],-7.53%
same,inhibition,PEG-3 [2],-24.4%
CCOC(=O)C1=C(COCCN)NC(C)=C(C(=O)OC)C1c1ccccc1Cl (stereo not given),inhibition,PEG-3 [1],98.7%
same,inhibition,PEG-3 [2],100%
N=c1n(CCN2CCCC2)c2ccccc2n1CC(O)c1ccc(Cl)c(Cl)c1 (stereo not given),inhibition,PEG-3 [1],99.3%
same,inhibition,PEG-3 [2],101%
CCN1CCN(Cc2ccc(NC(=O)c3cc(NC(=O)c4ccno4)cc(OC)c3)cc2C(F)(F)F)CC1,inhibition,PEG-3 [1],95.5%
same,inhibition,PEG-3 [2],102%
COc1cc(N=Nc2c(O)c3ccccc3[nH]c2=O)c(OC)cc1N=Nc1ccccc1,inhibition,PEG-3 [1],-11.2%
same,inhibition,PEG-3 [2],-33.1%
COc1ccc(NC(=O)Nc2nc(C(N)C3CCCCC3)cs2)cc1 (stereo not given),inhibition,PEG-3 [1],101%
same,inhibition,PEG-3 [2],99%
Cc1cc(C)c(CN2CCN(CCCn3cnc(C(=O)Nc4ccc(C)c(C)c4)n3)CC2)c(C)c1,inhibition,PEG-3 [1],102%
same,inhibition,PEG-3 [2],101%
COc1ccc(CCNC(=O)c2cc3c(=O)n4ccccc4nc3n(C3CCCCC3)c2=N)cc1,inhibition,PEG-3 [1],102%
same,inhibition,PEG-3 [2],102%
